Assay [1] concerns Taenia crassiceps. In words: Minimum inhibitory concentration to prevent all movement of cysts and evaginated scoleces of in vitro Taenia crassiceps screen after 48 h. It is filed as functional. Summed up:
(§1)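 Taenia crassiceps cysts taken from mice, pepsin-treated (0.05% in HCl, pH 2.0, 5 min, 37 °C) and washed three times in Hank's balanced salt solution. Compound added as a methylcellulose suspension (final 10 μg/mL) in CMRL 1066-based medium with fetal calf serum, glucose, taurocholate, yeast extract, HEPES and antibiotics, at 37 °C. Invaginated and evaginated cysts scored at 24 and 48 h. Actives titrated for MIC.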

In assay [2] the test system is Taenia crassiceps. In words: 1 Minimum inhibitory concentration to prevent all movement of cysts and evaginated scoleces of in vitro Taenia crassiceps screen after 48 h. It is filed as functional. In short, it runs like this: as §1

This passage reports MIC results from ChEMBL document CHEMBL1124605, “Synthesis and anthelmintic activity of a series of pyrazino[2,1-a][2]benzazepine derivatives” (1989).

Consider `Cc1ccc(C(=O)N2CC(=O)N3CCCc4ccccc4C3C2)cc1` (stereo unspecified), for which the MIC against Taenia crassiceps [1] is not above 10 µg/mL.

In turn, `CC(=O)N1CC(=O)N2CCCc3ccccc3C2C1` (stereo unspecified) returned an MIC with Taenia crassiceps [1] of more than 10 µg/mL. On the same count and under the same terms, the same measure for `O=C(c1ccc(F)cc1)N1CC(=O)N2CCCc3ccccc3C2C1` (stereo unspecified): more than 10 µg/mL. On the same count and under the same terms, to `O=C(c1ccc([N+](=O)[O-])cc1)N1CC(=O)N2CCCc3ccccc3C2C1` (stereo unspecified) belongs more than 10 µg/mL. Same read-out and setting: the same measure for `CN(C)c1ccc(C(=O)N2CC(=O)N3CCCc4ccccc4C3C2)cc1` (stereo unspecified): more than 10 µg/mL; for `CC(C)C(=O)N1CC(=O)N2CCCc3ccccc3C2C1` (stereo unspecified): more than 10 µg/mL. For the molecule `O=C(C1CCCCC1)N1CC(=S)N2CCCc3ccccc3C2C1` (stereo unspecified), in the assay on Taenia crassiceps [1], the MIC was more than 10 µg/mL. Molecule `Nc1cccc(C(=O)N2CC(=O)N3CCCc4ccccc4C3C2)c1` (stereo unspecified) displayed an MIC with Taenia crassiceps [1] of more than 10 µg/mL. On the same count and under the same terms, to `O=C(C1CCOCC1)N1CC(=O)N2CCCc3ccccc3C2C1` (stereo unspecified) belongs more than 10 µg/mL. Same read-out and setting: the same measure for `O=C(C1CCC1)N1CC(=O)N2CCCc3ccccc3C2C1` (stereo unspecified): more than 10 µg/mL; for `O=C(C1CCCCCC1)N1CC(=O)N2CCCc3ccccc3C2C1` (stereo unspecified): more than 10 µg/mL; for `O=C(c1cccc(Cl)c1)N1CC(=O)N2CCCc3ccccc3C2C1` (stereo unspecified): more than 10 µg/mL. Molecule `O=C(c1cccc([N+](=O)[O-])c1)N1CC(=O)N2CCCc3ccccc3C2C1` (stereo unspecified) registered a minimal inhibitory concentration (MIC) against Taenia crassiceps [1] not above 10 µg/mL. On the same count and under the same terms, to `O=C(c1cccnc1)N1CC(=O)N2CCCc3ccccc3C2C1` (stereo unspecified) belongs more than 10 µg/mL; to `Cc1ccccc1C(=O)N1CC(=O)N2CCCc3ccccc3C2C1` (stereo unspecified), more than 10 µg/mL; to `Cl.O=C(C1CCCCC1)N1CCN2CCCc3ccccc3C2C1` (stereo unspecified), more than 10 µg/mL.

As for `O=C(c1ccc(Cl)cc1)N1CC(=O)N2CCCc3ccccc3C2C1` (stereo unspecified), the minimal inhibitory concentration (MIC) in the assay on Taenia crassiceps [1] is more than 10 µg/mL.

In the assay with Taenia crassiceps [1], `Cc1cccc(C(=O)N2CC(=O)N3CCCc4ccccc4C3C2)c1` (stereo unspecified) gave an MIC of more than 10 µg/mL.

Take `COc1ccc(C(=O)N2CC(=O)N3CCCc4ccccc4C3C2)cc1` (stereo unspecified): the minimum inhibitory concentration (MIC) in the assay on Taenia crassiceps [1] is more than 10 µg/mL. The same measure, in the same setting: to `CCCCCC(=O)N1CC(=O)N2CCCc3ccccc3C2C1` (stereo unspecified) belongs more than 10 µg/mL; to `COc1cc2c(cc1OC)C1CN(C(=O)C3CCCCC3)CC(=O)N1CCC2` (stereo unspecified), more than 10 µg/mL. The molecule `O=C(c1ccc(O)cc1)N1CC(=O)N2CCCc3ccccc3C2C1` (stereo unspecified) returned a minimal inhibitory concentration (MIC) in the assay with Taenia crassiceps [1] of more than 10 µg/mL. On the same count and under the same terms, the same measure for `O=C(C1CCCCC1)N1CC(=O)N2CCSc3ccccc3C2C1` (stereo unspecified): more than 10 µg/mL. Consider `O=C(C1CCCCC1)N1CC(=O)N2CCCc3ccccc3C2C1` (single isomer, unassigned; (-)) [EPSIPRANTEL], for which, in the assay with Taenia crassiceps [2], the minimal inhibitory concentration (MIC) is less than 0.1 µg/mL.

`O=C(C1CCCCC1)N1CC(=O)N2CCCc3ccccc3C2C1` (stereo unspecified) [EPSIPRANTEL] displayed a minimal inhibitory concentration (MIC) against Taenia crassiceps [1] not above 0.1 µg/mL. The same measure, in the same setting: to `O=C(C1CCCCC1)N1CC(=O)N2CCc3ccccc3C2C1` (stereo unspecified) [PRAZIQUANTEL] belongs not above 0.1 µg/mL.
